Experimental data reported in ChEMBL document CHEMBL1629545, “A morpholino oligomer targeting highly conserved internal ribosome entry site sequence is able to inhibit multiple species of picornavirus” (Antimicrob Agents Chemother, 2008).
Activity calls are given as the source filed them. The rule behind the calls is not given here.

Assays:
HeLa [1] = experiment: Cytotoxicity against human HeLa cells 10 uM after 24 hrs by MTS assay; assay type: cell-based
In short: (§1)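 HeLa cells at ~80% confluence, uninfected, exposed to 1–100 μM PPMO or water (mock) in serum-free DMEM-F-12 (1:1) for 24 h. MTS reagent was added for 4 h and absorbance read at 492 nm. Viability was expressed as percent of water-treated cells (set to 100%), averaged over 12 wells.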

HeLa [2] = experiment: Cytotoxicity against human HeLa cells at 10 uM by MTS assay; assay type: cell-based; in short: as §1
Poliovirus 1 [3] = experiment: Antiviral activity against Human poliovirus type 1 infected in Human HeLa cell after 21 hrs post infection by plaque assay; assay type: functional, organism-based; settings: Enterovirus C
In short: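 HeLa cells infected with cDNA-derived PV1 (MOI 0.1), then treated after infection with 2 to 100 μM PPMO. Supernatant virus was titrated by plaque assay on HeLa monolayers 21 h later: 1% agar overlay, 36 h at 37°C, formaldehyde fixation, crystal violet staining and plaque count. IC50 was taken from triplicate samples.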

HeLa [4] = experiment: Cytotoxicity against human HeLa cell after 21 hrs by MTS assay; assay type: functional, cell-based
In short: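 Uninfected HeLa cells were exposed to a range of PPMO concentrations for 21 h, then read by MTS assay (4 h, absorbance 492 nm) against water-mock cells set to 100%. CC50 was taken from the concentration–viability curve, and triplicate samples were averaged.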

Poliovirus 1 [5] = experiment: Antiviral activity against Human poliovirus type 1 infected in Human HeLa cell assessed as inhibition of translation at 10 uM by luciferase reporter gene assay; assay type: functional, organism-based
In short: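 HeLa cells were pretreated 4 h with 10 μM PPMO, then electroporated with 20 μg noncapped PV1-Luc replicon RNA (IRES-driven). They were kept in medium with 10 μM PPMO, with or without 2 mM guanidine HCl, at 37°C in 5% CO2. Luciferase in cell lysates was read at 1-h intervals after transfection. Two experiments were averaged.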

Poliovirus 1 [6] = experiment: Antiviral activity against Human poliovirus type 1 infected in Human HeLa cell assessed as inhibition of translation at 10 ug/ml by luciferase reporter gene assay; assay type: functional, organism-based
In short: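 In-cell translation control: HeLa cells electroporated with 20 μg PV1-Luc replicon RNA were placed in medium with 10 μg/ml puromycin at 37°C in 5% CO2. Luciferase in lysates was read by luminometer at hourly time points after transfection. Two experiments were averaged.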

Poliovirus 1 [7] = experiment: Antiviral activity against Human poliovirus type 1 infected in mouse assessed as viral titer in small intestine at 10 mg/kg, ip administered 1 hr post infection once daily for 5 days measured after 8 days by plaque assay; assay type: functional, organism-based; parameters: dose 10 mg/kg
Poliovirus 1 [8] = experiment: Antiviral activity against Human poliovirus type 1 infected in mouse assessed as viral titer in small intestine at 10 mg/kg, ip administered 1 hr post infection once daily for 5 days measured after 7 days by plaque assay; assay type: functional, organism-based; parameters: dose 10 mg/kg
Poliovirus 1 [9] = experiment: Antiviral activity against Human poliovirus type 1 infected in mouse assessed as viral titer in small intestine at 10 mg/kg, ip administered 1 hr post infection once daily for 5 days measured after 10 days by plaque assay; assay type: functional, organism-based; parameters: dose 10 mg/kg
Poliovirus 1 [10] = experiment: Antiviral activity against Human poliovirus type 1 infected in mouse assessed as viral titer in spinal cord at 10 mg/kg, ip administered 1 hr post infection once daily for 5 days measured after 8 days by plaque assay; assay type: functional, organism-based; parameters: dose 10 mg/kg
Poliovirus 1 [11] = experiment: Antiviral activity against Human poliovirus type 1 infected in mouse assessed as viral titer in spinal cord at 10 mg/kg, ip administered 1 hr post infection once daily for 5 days measured after 7 days by plaque assay; assay type: functional, organism-based; parameters: dose 10 mg/kg
Poliovirus 1 [12] = experiment: Antiviral activity against Human poliovirus type 1 infected in mouse assessed as viral titer in spinal cord at 10 mg/kg, ip administered 1 hr post infection once daily for 5 days measured after 10 days by plaque assay; assay type: functional, organism-based; parameters: dose 10 mg/kg
Poliovirus 1 [13] = experiment: Antiviral activity against Human poliovirus type 1 infected in mouse assessed as viral titer in brain 10 mg/kg, ip administered 1 hr post infection once daily for 5 days measured after 8 days by plaque assay; assay type: functional, organism-based; parameters: dose 10 mg/kg
Poliovirus 1 [14] = experiment: Antiviral activity against Human poliovirus type 1 infected in mouse assessed as viral titer in brain at 10 mg/kg, ip administered 1 hr post infection once daily for 5 days measured after 7 days by plaque assay; assay type: functional, organism-based; parameters: dose 10 mg/kg
Poliovirus 1 [15] = experiment: Antiviral activity against Human poliovirus type 1 infected in mouse assessed as viral titer in brain at 10 mg/kg, ip administered 1 hr post infection once daily for 5 days measured after 10 days by plaque assay; assay type: functional, organism-based; parameters: dose 10 mg/kg
Poliovirus 1 [16] = experiment: Antiviral activity against Human poliovirus type 1 infected in mouse assessed as protection from virus-induced paralytic symptom at 10 mg/kg, ip administered 1 hr post infection once daily for 5 days measured after 8 days by plaque assay; assay type: functional, organism-based; parameters: dose 10 mg/kg
In short: (§2)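 Poliovirus receptor transgenic (cPVR) mice, about 10 weeks old, were infected i.p. with 3 × 10^8 PFU wt PV1. They received 200 μg (~10 mg/kg) PPMO in 500 μl sterile PBS i.p., or PBS alone, at 1 h p.i. and then every 24 h ([…]; 6 mice per group). Mice were monitored daily for paralysis and death, and euthanized at near-total paralysis.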

Poliovirus 1 [17] = experiment: Antiviral activity against Human poliovirus type 1 infected in mouse assessed as protection from virus-induced paralytic symptom at 10 mg/kg, ip administered 1 hr post infection once daily for 5 days measured after 7 days by plaque assay; assay type: functional, organism-based; parameters: dose 10 mg/kg; in short: as §2
Poliovirus 1 [18] = experiment: Antiviral activity against Human poliovirus type 1 infected in mouse assessed as protection from virus-induced paralytic symptom at 10 mg/kg, ip administered 1 hr post infection once daily for 5 days measured after 10 days by plaque assay; assay type: functional, organism-based; parameters: dose 10 mg/kg; in short: as §2
Poliovirus 1 [19] = experiment: Antiviral activity against Human poliovirus type 1 infected in mouse assessed as protection from virus-induced death at 10 mg/kg, ip administered 1 hr post infection once daily for 5 days measured after 8 days by plaque assay; assay type: functional, organism-based; parameters: dose 10 mg/kg; in short: as §2
Poliovirus 1 [20] = experiment: Antiviral activity against Human poliovirus type 1 infected in mouse assessed as protection from virus-induced death at 10 mg/kg, ip administered 1 hr post infection once daily for 5 days measured after 7 days by plaque assay; assay type: functional, organism-based; parameters: dose 10 mg/kg; in short: as §2
Poliovirus 1 [21] = experiment: Antiviral activity against Human poliovirus type 1 infected in mouse assessed as protection from virus-induced death at 10 mg/kg, ip administered 1 hr post infection once daily for 5 days measured after 10 days by plaque assay; assay type: functional, organism-based; parameters: dose 10 mg/kg; in short: as §2
Poliovirus 1 [22] = experiment: Antiviral activity against Human poliovirus type 1 infected in mouse assessed as viral titer in large intestine at 10 mg/kg, ip administered 1 hr post infection once daily for 5 days measured after 8 days by plaque assay; assay type: functional, organism-based; parameters: dose 10 mg/kg
Poliovirus 1 [23] = experiment: Antiviral activity against Human poliovirus type 1 infected in mouse assessed as viral titer in large intestine at 10 mg/kg, ip administered 1 hr post infection once daily for 5 days measured after 7 days by plaque assay; assay type: functional, organism-based; parameters: dose 10 mg/kg
Poliovirus 1 [24] = experiment: Antiviral activity against Human poliovirus type 1 infected in mouse assessed as viral titer in large intestine at 10 mg/kg, ip administered 1 hr post infection once daily for 5 days measured after 10 days by plaque assay; assay type: functional, organism-based; parameters: dose 10 mg/kg
Poliovirus 1 [25] = experiment: Antiviral activity against Human poliovirus type 1 infected in mouse assessed as viral titer in spleen at 10 mg/kg, ip administered 1 hr post infection once daily for 5 days measured after 8 days by plaque assay; assay type: functional, organism-based; parameters: dose 10 mg/kg
Poliovirus 1 [26] = experiment: Antiviral activity against Human poliovirus type 1 infected in mouse assessed as viral titer in spleen at 10 mg/kg, ip administered 1 hr post infection once daily for 5 days measured after 7 days by plaque assay; assay type: functional, organism-based; parameters: dose 10 mg/kg
Poliovirus 1 [27] = experiment: Antiviral activity against Human poliovirus type 1 infected in mouse assessed as viral titer in spleen at 10 mg/kg, ip administered 1 hr post infection once daily for 5 days measured after 10 days by plaque assay; assay type: functional, organism-based; parameters: dose 10 mg/kg
Poliovirus 1 [28] = experiment: Antiviral activity against Human poliovirus type 1 infected in mouse assessed as viral titer in muscle at 10 mg/kg, ip administered 1 hr post infection once daily for 5 days measured after 8 days by plaque assay; assay type: functional, organism-based; parameters: dose 10 mg/kg; settings: Muscle tissue
Poliovirus 1 [29] = experiment: Antiviral activity against Human poliovirus type 1 infected in mouse assessed as viral titer in muscle at 10 mg/kg, ip administered 1 hr post infection once daily for 5 days measured after 7 days by plaque assay; assay type: functional, organism-based; parameters: dose 10 mg/kg; settings: Muscle tissue
Poliovirus 1 [30] = experiment: Antiviral activity against Human poliovirus type 1 infected in mouse assessed as viral titer in muscle at 10 mg/kg, ip administered 1 hr post infection once daily for 5 days measured after 10 days by plaque assay; assay type: functional, organism-based; parameters: dose 10 mg/kg; settings: Muscle tissue
Vero = experiment: Cytotoxicity against African green monkey Vero cells at 10 uM after 24 hrs by MTS assay; assay type: cell-based; settings: chlorocebus sabaeus
SK-N-MC = experiment: Cytotoxicity against human SK-N-MC cell at 10 uM after 24 hrs by MTS assay; assay type: cell-based

`Cc1cn([C@H]2CN(P(=O)(OC[C@@H]3CN(P(=O)(OC[C@@H]4CNC[C@H](n5cnc6c(=O)[nH]c(N)nc65)O4)N(C)C)C[C@H](n4cnc5c(N)ncnc54)O3)N(C)C)C[C@@H](COP(=O)(N(C)C)N3C[C@@H](COP(=O)(N(C)C)N4C[C@@H](COP(=O)(N(C)C)N5C[C@@H](COP(=O)(N(C)C)N6C[C@@H](COP(=O)(N(C)C)N7C[C@@H](COP(=O)(N(C)C)N8C[C@@H](COP(=O)(N(C)C)N9C[C@@H](COP(=O)(N(C)C)N%10C[C@@H](COP(=O)(N(C)C)N%11C[C@@H](COP(=O)(N(C)C)N%12C[C@@H](COP(=O)(N(C)C)N%13C[C@@H](COP(=O)(N(C)C)N%14C[C@@H](COP(=O)(N(C)C)N%15C[C@@H](COP(=O)(N(C)C)N%16C[C@@H](COP(=O)(N(C)C)N%17C[C@@H](COP(=O)(N(C)C)N%18C[C@@H](COP(=O)(N(C)C)N%19C[C@@H](COP(=O)(N(C)C)N%20C[C@@H](COP(=O)(N(C)C)N%21C[C@@H](COP(=O)(N(C)C)N%22CCN(C(=O)CCNC(=O)CCCCCNC(=O)[C@H](CCCNC(=N)N)NC(=O)CCCCCNC(=O)[C@H](CCCNC(=N)N)NC(=O)[C@H](CCCNC(=N)N)NC(=O)CCCCCNC(=O)[C@H](CCCNC(=N)N)NC(=O)[C@H](CCCNC(=N)N)NC(=O)CCCCCNC(=O)[C@H](CCCNC(=N)N)NC(=O)[C@H](CCCNC(=N)N)NC(=O)CCCCCNC(=O)[C@@H](N)CCCNC(=N)N)CC%22)O[C@@H](n%22cnc%23c(=O)[nH]c(N)nc%23%22)C%21)O[C@@H](n%21cnc%22c(N)ncnc%22%21)C%20)O[C@@H](n%20cnc%21c(N)ncnc%21%20)C%19)O[C@@H](n%19cnc%20c(N)ncnc%20%19)C%18)O[C@@H](n%18ccc(N)nc%18=O)C%17)O[C@@H](n%17cnc%18c(N)ncnc%18%17)C%16)O[C@@H](n%16ccc(N)nc%16=O)C%15)O[C@@H](n%15cnc%16c(=O)[nH]c(N)nc%16%15)C%14)O[C@@H](n%14cnc%15c(=O)[nH]c(N)nc%15%14)C%13)O[C@@H](n%13cnc%14c(N)ncnc%14%13)C%12)O[C@@H](n%12ccc(N)nc%12=O)C%11)O[C@@H](n%11cnc%12c(N)ncnc%12%11)C%10)O[C@@H](n%10ccc(N)nc%10=O)C9)O[C@@H](n9ccc(N)nc9=O)C8)O[C@@H](n8ccc(N)nc8=O)C7)O[C@@H](n7cnc8c(N)ncnc87)C6)O[C@@H](n6cnc7c(N)ncnc76)C5)O[C@@H](n5cnc6c(N)ncnc65)C4)O[C@@H](n4cnc5c(=O)[nH]c(N)nc54)C3)O2)c(=O)[nH]c1=O` (some centres not stated) was tested, and the Activity (HeLa [1]) was “Toxic”, the Activity (HeLa [2]) was “Non-toxic” and the IC50 (Poliovirus 1 [3]) was 2 µM. The CC50 (HeLa [4]) was 52 µM, the Activity (Poliovirus 1 [5]) was “Active” and the Activity (Poliovirus 1 [6]) was “inactive”. The Activity (Poliovirus 1 [7]) was “Active”, the Activity (Poliovirus 1 [8]) was “Active” and the Activity (Poliovirus 1 [9]) was “Active”. The Activity (Poliovirus 1 [10]) was “Active”, the Activity (Poliovirus 1 [11]) was “Active” and the Activity (Poliovirus 1 [12]) was “Active”. The Activity (Poliovirus 1 [13]) was “Active”, the Activity (Poliovirus 1 [14]) was “Active” and the Activity (Poliovirus 1 [15]) was “Active”. For the same compound, the Activity (Poliovirus 1 [16]) was “Active”, the Activity (Poliovirus 1 [17]) was “Active” and the Activity (Poliovirus 1 [18]) was “Active”. The Activity (Poliovirus 1 [19]) was “Active”, the Activity (Poliovirus 1 [20]) was “Active” and the Activity (Poliovirus 1 [21]) was “Active”. The Activity (Poliovirus 1 [22]) was “inactive”, the Activity (Poliovirus 1 [23]) was “inactive” and the Activity (Poliovirus 1 [24]) was “inactive”. For the same compound, the Activity (Poliovirus 1 [25]) was “inactive”, the Activity (Poliovirus 1 [26]) was “inactive” and the Activity (Poliovirus 1 [27]) was “inactive”. For the same compound, the Activity (Poliovirus 1 [28]) was “inactive”, the Activity (Poliovirus 1 [29]) was “inactive” and the Activity (Poliovirus 1 [30]) was “inactive”. For the same compound, the Activity (Vero) was “Non-toxic” and the Activity (SK-N-MC) was “Non-toxic”.
